Results: ChEMBL document CHEMBL1154781, “Synthesis and antimicrobial activity of some new N-acyl substituted phenothiazines” (2009)
Converted amounts (≈) assume the structure as drawn. The source made the active and inactive calls. The rule behind the calls is not given here.

What was measured:
[1] = tested on: Candida albicans; assay: Antifungal activity against Candida albicans NCIM 300 at >50 ug/ml after 2 to 3 days by serial plate dilution method; format: functional, organism-based
In short: (§1)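 For the fungal lawn, a loopful of each strain was suspended in 3 ml normal saline and spread on agar plates. Excess suspension was decanted and the plates were dried 1 h at 37 °C. Wells were punched and labeled. Plates, including a triplicate control, were held at 37 °C for 2–3 days. Zones of inhibition and MIC were recorded against fluconazole as standard.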

[2] = tested on: Pseudomonas aeruginosa; assay: Antibacterial activity against Pseudomonas aeruginosa ATCC 27853 at >50 ug/ml after 24 hrs by disc diffusion method; format: functional, organism-based
In short: (§2)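 Bacterial strains tested on discs at each concentration, placed in triplicate in nutrient agar seeded with fresh bacteria; incubated 37 °C for 24 h. Ciprofloxacin served as reference, with solvent and growth controls. Zones of inhibition and MICs were recorded.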

[3] = tested on: Staphylococcus aureus; assay: Antibacterial activity against Staphylococcus aureus ATCC 25923 at >50 ug/ml after 24 hrs by disc diffusion method; format: functional, organism-based; in short: as §2
[4] = tested on: Bacillus subtilis; assay: Antibacterial activity against Bacillus subtilis ATCC 11774 at >50 ug/ml after 24 hrs by disc diffusion method; format: functional, organism-based; in short: as §2
[5] = tested on: Aspergillus fumigatus; assay: Antifungal activity against Aspergillus fumigatus NCIM 902 at 10 ug/ml after 2 to 3 days by serial plate dilution method; format: functional; settings: read-out: IZ; in short: as §1
[6] = tested on: Aspergillus flavus; assay: Antifungal activity against Aspergillus flavus NCIM 524 after 2 to 3 days by serial plate dilution method; format: functional; in short: as §1
[7] = tested on: Aspergillus flavus; assay: Antifungal activity against Aspergillus flavus NCIM 524 at 10 ug/ml after 2 to 3 days by serial plate dilution method; format: functional; settings: read-out: IZ; in short: as §1
[8] = tested on: Aspergillus niger; assay: Antifungal activity against Aspergillus niger NCIM 617 after 2 to 3 days by serial plate dilution method; format: functional; in short: as §1
[9] = tested on: Aspergillus niger; assay: Antifungal activity against Aspergillus niger NCIM 617 at 10 ug/ml after 2 to 3 days by serial plate dilution method; format: functional; settings: read-out: IZ; in short: as §1
[10] = tested on: Escherichia coli; assay: Antibacterial activity against Escherichia coli ATCC 25922 after 24 hrs by disc diffusion method; format: functional; settings: ATCC 25922, 24 h; in short: as §2
[11] = tested on: Escherichia coli; assay: Antibacterial activity against Escherichia coli ATCC 25922 at 10 ug/ml after 24 hrs by disc diffusion method; format: functional; settings: ATCC 25922, 24 h, read-out: IZ; in short: as §2
[12] = tested on: Aspergillus fumigatus; assay: Antifungal activity against Aspergillus fumigatus NCIM 902 after 2 to 3 days by serial plate dilution method; format: functional; in short: as §1
[13] = tested on: Candida albicans; assay: Antifungal activity against Candida albicans NCIM 300 at 10 ug/ml after 2 to 3 days by serial plate dilution method; format: functional; settings: read-out: IZ; in short: as §1
[14] = tested on: Bacillus subtilis; assay: Antibacterial activity against Bacillus subtilis ATCC 11774 at 15 ug/ml after 24 hrs by disc diffusion method; format: functional; settings: ATCC 11774, 24 h, read-out: IZ; in short: as §2
[15] = tested on: Bacillus subtilis; assay: Antibacterial activity against Bacillus subtilis ATCC 11774 after 24 hrs by disc diffusion method; format: functional; settings: ATCC 11774, 24 h; in short: as §2
[16] = tested on: Candida albicans; assay: Antifungal activity against Candida albicans NCIM 300 after 2 to 3 days by serial plate dilution method; format: functional; in short: as §1
[17] = tested on: Pseudomonas aeruginosa; assay: Antibacterial activity against Pseudomonas aeruginosa ATCC 27853 after 24 hrs by disc diffusion method; format: functional; settings: ATCC 27853, 24 h; in short: as §2
[18] = tested on: Pseudomonas aeruginosa; assay: Antibacterial activity against Pseudomonas aeruginosa ATCC 27853 at 10 ug/ml after 24 hrs by disc diffusion method; format: functional; settings: ATCC 27853, 24 h, read-out: IZ; in short: as §2
[19] = tested on: Staphylococcus aureus; assay: Antibacterial activity against Staphylococcus aureus ATCC 25923 at after 24 hrs by disc diffusion method; format: functional; settings: ATCC 25923, 24 h; in short: as §2
[20] = tested on: Staphylococcus aureus; assay: Antibacterial activity against Staphylococcus aureus ATCC 25923 at 10 ug/ml after 24 hrs by disc diffusion method; format: functional; settings: ATCC 25923, 24 h, read-out: IZ; in short: as §2

Row | SMILES | Activity [1] | Activity [2] | Activity [3] | Activity [4] | zone of inhibition at 10 µg/mL [5] [mm] | MIC [6] [µg/mL] | zone of inhibition at 10 µg/mL [7] [mm] | MIC [8] [µg/mL] | zone of inhibition at 10 µg/mL [9] [mm] | MIC [10] [µg/mL] | zone of inhibition at 10 µg/mL [11] [mm] | MIC [12] [µg/mL] | zone of inhibition at 10 µg/mL [13] [mm] | zone of inhibition at 15 µg/mL [14] [mm] | MIC [15] [µg/mL] | MIC [16] [µg/mL] | MIC [17] [µg/mL] | zone of inhibition at 10 µg/mL [18] [mm] | MIC [19] [µg/mL] | zone of inhibition at 10 µg/mL [20] [mm]
1 | CC(=O)c1ccc2c(c1)N(C(=O)CN1C(=O)CCC1=O)c1ccccc1S2 | inactive | inactive | inactive | inactive | 13 | 25 (≈ 65.7 µM) | 20 | 20 (≈ 52.6 µM) | 26 | 10 (≈ 26.3 µM) | 24 | 15 (≈ 39.4 µM) | – | – | – | – | – | – | – | –
2 | O=C1CCC(=O)N1CC(=O)N1c2ccccc2Sc2ccccc21 | – | inactive | inactive | – | 19 | 15 (≈ 44.3 µM) | 24 | 20 (≈ 59.1 µM) | 19 | 10 (≈ 29.6 µM) | 24 | 20 (≈ 59.1 µM) | 17 | 18 | 15 (≈ 44.3 µM) | 15 (≈ 44.3 µM) | – | – | – | –
3 | OC(Cn1cncn1)(Cn1cncn1)c1ccc(F)cc1F [FLUCONAZOLE] | – | – | – | – | 20 | 10 (≈ 32.7 µM) | 24 | 10 (≈ 32.7 µM) | 23 | – | – | 10 (≈ 32.7 µM) | 21 | – | – | 10 (≈ 32.7 µM) | – | – | – | –
4 | O=C1CCC(=O)N1CC(=O)N1c2ccccc2Sc2ccc(Cl)cc21 | – | – | – | – | 18 | 25 (≈ 67.1 µM) | 12 | 20 (≈ 53.6 µM) | 23 | 15 (≈ 40.2 µM) | 16 | 20 (≈ 53.6 µM) | 13 | 14 | 30 (≈ 80.5 µM) | 25 (≈ 67.1 µM) | 15 (≈ 40.2 µM) | 16 | 30 (≈ 80.5 µM) | 12
5 | CC(=O)c1ccc2c(c1)N(C(=O)CN1C(=O)c3ccccc3C1=O)c1ccccc1S2 | – | inactive | – | – | 19 | 10 (≈ 23.3 µM) | 22 | 10 (≈ 23.3 µM) | 25 | 10 (≈ 23.3 µM) | 21 | 15 (≈ 35 µM) | 14 | 16 | 15 (≈ 35 µM) | 10 (≈ 23.3 µM) | – | – | 10 (≈ 23.3 µM) | 19
6 | O=C1C=CC(=O)N1CC(=O)N1c2ccccc2Sc2ccc(C(F)(F)F)cc21 | – | – | inactive | – | 10 | 20 (≈ 49.5 µM) | 19 | 20 (≈ 49.5 µM) | 19 | 10 (≈ 24.7 µM) | 19 | 30 (≈ 74.2 µM) | 19 | 17 | 15 (≈ 37.1 µM) | 20 (≈ 49.5 µM) | 15 (≈ 37.1 µM) | 19 | – | –
7 | O=C1C=CC(=O)N1CC(=O)N1c2ccccc2Sc2ccc(Cl)cc21 | – | – | – | inactive | 16 | 20 (≈ 53.9 µM) | 15 | 20 (≈ 53.9 µM) | 18 | 10 (≈ 27 µM) | 20 | 20 (≈ 53.9 µM) | 17 | – | – | 20 (≈ 53.9 µM) | 15 (≈ 40.5 µM) | 17 | 15 (≈ 40.5 µM) | 18
8 | O=C1c2ccccc2C(=O)N1CC(=O)N1c2ccccc2Sc2ccccc21 | – | inactive | – | – | 20 | 10 (≈ 25.9 µM) | 22 | 10 (≈ 25.9 µM) | 23 | 10 (≈ 25.9 µM) | 22 | 15 (≈ 38.8 µM) | 17 | 17 | 15 (≈ 38.8 µM) | 10 (≈ 25.9 µM) | – | – | 10 (≈ 25.9 µM) | 20
9 | O=C1C=CC(=O)N1CC(=O)N1c2ccccc2Sc2ccccc21 | – | – | – | – | 15 | 20 (≈ 59.5 µM) | 18 | 20 (≈ 59.5 µM) | 17 | 10 (≈ 29.7 µM) | 20 | 20 (≈ 59.5 µM) | 17 | 16 | 15 (≈ 44.6 µM) | 20 (≈ 59.5 µM) | 15 (≈ 44.6 µM) | 17 | 15 (≈ 44.6 µM) | 15
10 | O=C1c2ccccc2C(=O)N1CC(=O)N1c2ccccc2Sc2ccc(Cl)cc21 | – | – | – | – | 19 | 10 (≈ 23.8 µM) | 21 | 10 (≈ 23.8 µM) | 24 | 10 (≈ 23.8 µM) | 23 | 10 (≈ 23.8 µM) | 18 | 13 | 30 (≈ 71.3 µM) | 10 (≈ 23.8 µM) | 10 (≈ 23.8 µM) | 18 | 10 (≈ 23.8 µM) | 19
11 | O=C(O)c1cn(C2CC2)c2cc(N3CCNCC3)c(F)cc2c1=O [CIPROFLOXACIN] | – | – | – | – | – | – | – | – | – | – | – | – | – | 22 | 10 (≈ 30.2 µM) | – | 10 (≈ 30.2 µM) | 23 | 10 (≈ 30.2 µM) | 21
12 | O=C1CCC(=O)N1CC(=O)N1c2ccccc2Sc2ccc(C(F)(F)F)cc21 | – | – | – | – | 19 | 10 (≈ 24.6 µM) | 23 | 20 (≈ 49.2 µM) | 21 | 20 (≈ 49.2 µM) | 21 | 15 (≈ 36.9 µM) | 19 | 14 | 25 (≈ 61.5 µM) | 20 (≈ 49.2 µM) | 15 (≈ 36.9 µM) | 19 | 15 (≈ 36.9 µM) | 18
